Hits are enriched below; roughly 1.4% of the tested compounds scored in any of these assays.
Rev-erbA mod – Rev-erb alpha (human) modulation; AID 1259318; P20393; actives 0.79% (n = 370,000); activity, % at 10 µM; Rev-erbα–FITC-DNA binding, fluorescence polarization, 90 min;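 active = activity above about 14%, limit read from the data; passing the limit was not always enough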
NR2E3 ag-1 – agonists of human nuclear receptor NR2E3; Q9Y5X4; GST-NR2E3/biotin-RetCOR TR-FRET, 1536-well; inhibition of corepressor binding, % at 4.78 µM; actives 0.12% (n = 320,000);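 active = percent inhibition above the cutoff of mean plus 3 SD of all tested compounds, set per screening campaign, cut at about 20% in these data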
Target sequence (Q9Y5X4 whole entry, looked up): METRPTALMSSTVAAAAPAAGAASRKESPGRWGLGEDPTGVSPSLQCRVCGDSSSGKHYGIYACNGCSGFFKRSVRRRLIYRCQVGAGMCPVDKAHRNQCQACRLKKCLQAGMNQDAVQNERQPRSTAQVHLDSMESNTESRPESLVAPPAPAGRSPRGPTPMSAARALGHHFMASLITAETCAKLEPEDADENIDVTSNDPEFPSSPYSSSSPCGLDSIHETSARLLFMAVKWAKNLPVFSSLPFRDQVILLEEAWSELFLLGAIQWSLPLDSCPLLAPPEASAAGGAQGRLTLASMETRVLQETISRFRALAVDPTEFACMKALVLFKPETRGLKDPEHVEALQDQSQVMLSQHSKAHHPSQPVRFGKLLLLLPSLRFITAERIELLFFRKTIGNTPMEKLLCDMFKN
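Test system: GST-NR2E3 and biotin-RetCOR proteins | Quantity: 1.35 nM GST-tagged NR2E3 final | Medium: Tris pH 7.5 | Also added: 7 nM biotin-RetCOR | Dosing: Compound at 4.8 µM, single dose | Timing: 5 h at 4 °C | Detection: Time-resolved FRET | Read-out basis: Percent inhibition | Benchmarks: Biotin wells as high control, 0.6% DMSO wells as low control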
PG9 Ab binder – binds the HIV-1 gp120 antibody PG9 | TR-FRET gp120-PG9 antibody binding | inhibition, % at 6.7 µM | actives 0.43% (n = 360,000); in the data active = inhibition above about 8.5%
NR2E3 ag-2 – activates human NR2E3 receptor. Q9Y5X4. CHO-S Gal4-NCOR/VP16-NR2E3 two-hybrid, luciferase. inhibition of corepressor binding, % at 3.98 µM. actives 0.35% (n = 360,000). AID 602229;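 active = inhibition above the mean of all tested compounds plus 3 SD, cut at about 70% in these data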;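 note: higher means lower luciferase signal from less NR2E3 corepressor binding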
NR2E3 ag conf – confirmation of human NR2E3 agonists; AID 624378; shares compounds with NR2E3 ag-2; CHO-S mammalian two-hybrid NR2E3-NCOR, luciferase luminescence; actives 51% (n = 2,300); inhibition, % at 3.98 µM;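 active = average inhibition above a cutoff equal to the mean inhibition of all tested compounds plus one SD, cut at about 70% in these data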
GAL4-VP16 luc – reduces GAL4-VP16 reporter signal in NR2E3 counterscreen. CHO-S GAL4-VP16 luciferase reporter, luminescence. shares compounds with NR2E3 ag-2. actives 29% (n = 2,300). inhibition, % at 3.98 µM;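 active = mean inhibition above a cutoff equal to the average over all tested compounds plus one standard deviation, cut at about 70% in these data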;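 note: luciferase from a UAS reporter driven by GAL4-VP16 transactivation; higher means less reporter light so more repression of VP16 activity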
Of the large screens only hits and unclear results are named; the others gave an inactive call (follow-up assays come after a bar, where shown).

CCOC(=O)c1ccc(-c2ccc(N3C(c4cccc(OC)c4)=Cc4ccc(F)cc4C3CC(C)=O)cc2)cc1F (stereo not drawn)	none (no result: NR2E3 ag-1)
COc1cc(/C=N/NC(=O)c2cc(C34CC5CC(CC(C5)C3)C4)[nH]n2)ccc1O	NR2E3 ag-2 70 | NR2E3 ag conf inactive | GAL4-VP16 luc inactive
COC1=C(C)C(=O)C2=C(C1=O)C1C3CC4=C(C(=O)C(OC)=C(C)C4=O)C(CNC(=O)C(C)=O)N3C(C#N)C(C2)N1C (stereo not drawn)	NR2E3 ag-2 102.2 (no result: NR2E3 ag-1) | NR2E3 ag conf 99.6 | GAL4-VP16 luc 95.2
CCC1=C(CC2NCCc3ccccc32)CC2c3cc(OC)c(OC)cc3CCN2C1 (stereo not drawn)	NR2E3 ag-2 97.3 (no result: NR2E3 ag-1) | NR2E3 ag conf 90.5 | GAL4-VP16 luc 87.2
CC(C)(C)c1ccc(-c2noc(CCC(=O)NCC3CCCO3)n2)cc1 (stereo not drawn)	NR2E3 ag-2 83 | NR2E3 ag conf 73 | GAL4-VP16 luc inactive
O=C(CCCN1C(=O)/C(=C/c2ccc3c(c2)OCO3)SC1=S)Nc1ccc(C(=O)O)cc1	none | NR2E3 ag conf inactive | GAL4-VP16 luc inactive
Cc1ccc(S(=O)(=O)N2CCC(=O)N(CCOCc3ccc(C(F)(F)F)cc3)CC2)cc1	NR2E3 ag-2 81.3 | NR2E3 ag conf 88.3 | GAL4-VP16 luc 70.8
c1ccc(N2CCN(c3nc(-c4ccccn4)nc4ccccc34)CC2)cc1	NR2E3 ag-2 100 | NR2E3 ag conf inactive | GAL4-VP16 luc inactive
CNc1nc(Nc2ccc(C)cc2C)c2sccc2n1	none (no result: NR2E3 ag-1) | NR2E3 ag conf inactive | GAL4-VP16 luc inactive
O=C(NC(=S)N1CCN(c2c(Cl)cccc2[N+](=O)[O-])CC1)c1cccs1	none | NR2E3 ag conf inactive | GAL4-VP16 luc inactive
Cc1ccc(Cn2cc(CN3[C@@H](CC(C)C)COc4cc(Br)ccc4S3(=O)=O)nn2)cc1	none (no result: NR2E3 ag-1, PG9 Ab binder, NR2E3 ag-2)
CCN(C(=O)c1ccc(C(C)(C)C)cc1)c1nnc(Cn2nnc3ccccc32)s1	NR2E3 ag-2 89.0 | NR2E3 ag conf 92.4 | GAL4-VP16 luc 77.3
COc1cc(/C=N/NC(=O)c2cc(C3CC3)[nH]n2)ccc1O	none
O=C(OCCC12CC3CC(CC(C3)C1)C2)c1ccc(NCc2cc(O)ccc2O)cc1	none (no result: NR2E3 ag-1)
COc1ccc(-c2ccc(C(=O)NCc3ccncc3)c3occc23)c(C)c1	NR2E3 ag-2 82 (no result: NR2E3 ag-1) | NR2E3 ag conf 95 | GAL4-VP16 luc 82
CN(C(=O)COC(=O)COc1ccc2ccccc2c1)c1ccccc1	none (no result: NR2E3 ag-1)
O=C(OCC12CC3CC(CC(C3)C1)C2)c1ccc(NCc2cc(O)ccc2O)cc1	NR2E3 ag-2 74 (no result: NR2E3 ag-1) | NR2E3 ag conf inactive | GAL4-VP16 luc inactive
Cc1ccc(S(=O)(=O)Nc2cccc3ncccc23)s1	NR2E3 ag-2 102.2 (no result: Rev-erbA mod, PG9 Ab binder) | NR2E3 ag conf inactive | GAL4-VP16 luc inactive
Cc1noc(C)c1S(=O)(=O)N1CCN(c2ccc(Cl)cc2)CC1	none
O=C(CC[C@H]1O[C@@H](n2cnc3c(NC(=O)c4ccccc4)ncnc32)[C@H](O)[C@@H]1O)NCc1nc2ccccc2[nH]1	none (no result: NR2E3 ag-1)
COc1ccc(Cl)cc1C(=O)CSc1nnnn1C1CCCC1	none
C=CCn1c(SCC(=O)Nc2sccc2C(N)=O)nc2ccc(Cl)cc2c1=O	none | NR2E3 ag conf inactive | GAL4-VP16 luc inactive
COC(=O)c1sc(NC(=O)COc2c(C)cccc2C)nc1C	none
COCCn1c(C)cc(C(=O)CSc2nnnn2C2CCCC2)c1C	none | NR2E3 ag conf inactive | GAL4-VP16 luc inactive
C[C@H](O)[C@@H]1C(=O)N2CCc3c([nH]c4c(-c5ccccc5)cccc34)[C@@H]2C[C@@H]1N(C)C(=S)NCCc1ccccc1	none (no result: NR2E3 ag-1, NR2E3 ag-2)
Cc1cc2cc3c(cc2nc1SCC(=O)N1CCCC1)OCCO3	none (no result: NR2E3 ag-1)
N#Cc1ccc2nc(-c3ccc(CN4CCC(c5nc6ccccc6[nH]5)CC4)cc3)c(-c3ccccc3)nc2c1	none (no result: NR2E3 ag-1, NR2E3 ag-2)
c1ccc(-n2ncc3c(NCc4ccc5c(c4)OCO5)ncnc32)cc1	none
Cc1ccc(OCC(=O)Nc2sc3c(c2C#N)CC(C)(C)NC3(C)C)cc1	none
COC(=O)C1CN(Cc2cn(CCC3OCCO3)nn2)CCS(=O)(=O)N1Cc1ccc(C)cc1 (stereo not drawn)	none (no result: NR2E3 ag-1, PG9 Ab binder, NR2E3 ag-2)
Nc1nc2ccccc2n1S(=O)(=O)c1ccccc1	none (no result: NR2E3 ag-1)
CC(C)(C)c1ccc(-c2noc(CCC(N)=O)n2)cc1	NR2E3 ag-2 80 | NR2E3 ag conf 78 | GAL4-VP16 luc 77
CC(C)(C)c1ccc(-n2ncc3c2CCCC3NC(=O)c2cnccn2)cc1 (stereo not drawn)	NR2E3 ag-2 88.8 | NR2E3 ag conf inactive | GAL4-VP16 luc inactive
O=S(=O)(c1cc(C(F)(F)F)ccc1Cl)N1CCN(c2ncnc3ccccc23)CC1	NR2E3 ag-2 98.8 (no result: NR2E3 ag-1) | NR2E3 ag conf 95.0 | GAL4-VP16 luc 85.8
C[C@@H]1CN(c2ccc(N3CCNC[C@H]3C)cc2C#N)CCN1Cc1ccccc1	none (no result: NR2E3 ag-1, NR2E3 ag-2)
